Measured values published in ChEMBL document CHEMBL3259728, “Design, synthesis and biological evaluation of some novel substituted quinazolines as antitumor agents” (2014).

Assays:
Type in all cases: functional
[1] = Growth inhibition of human UACC257 cells at 10 uM after 48 hrs by SRB assay; settings: UACC-257, 48 h, read-out: GI
Summary of the method: (§1)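 NCI-60 primary one-dose screen run at the US NCI, with human tumour lines from nine cancer types. Compound added once at 10^-5 M, followed by 48 h incubation. End point was sulforhodamine B protein staining read spectrophotometrically. Result given as percent growth of treated cells against untreated controls, reported as % growth inhibition.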

HT-29 = test: Growth inhibition of human HT-29 cells at 10 uM after 48 hrs by SRB assay; settings: HT-29, 48 h, read-out: GI; summary of the method: as §1
Malme-3M = test: Growth inhibition of human MALME-3M cells at 10 uM after 48 hrs by SRB assay; settings: read-out: GI; summary of the method: as §1
[2] = Growth inhibition of human NCI-ADR-RES cells at 10 uM after 48 hrs by SRB assay; settings: read-out: GI; summary of the method: as §1
MDA-MB-435 = test: Growth inhibition of human MDA-MB-435 cells at 10 uM after 48 hrs by SRB assay; settings: MDA-MB-435, 48 h, read-out: GI; summary of the method: as §1
SN12C = test: Growth inhibition of human SN12C cells at 10 uM after 48 hrs by SRB assay; settings: read-out: GI; summary of the method: as §1
DU-145 = test: Growth inhibition of human DU145 cells at 10 uM after 48 hrs by SRB assay; settings: DU-145, 48 h, read-out: GI; summary of the method: as §1
[3] = Growth inhibition of human EKVX cells at 10 uM after 48 hrs by SRB assay; settings: read-out: GI; summary of the method: as §1
NCI-H226 = test: Growth inhibition of human NCI-H226 cells at 10 uM after 48 hrs by SRB assay; settings: NCI-H226, 48 h, read-out: GI; summary of the method: as §1
NCI-H522 = test: Growth inhibition of human NCI-H522 cells at 10 uM after 48 hrs by SRB assay; settings: NCI-H522, 48 h, read-out: GI; summary of the method: as §1
COLO 205 = test: Growth inhibition of human COLO205 cells at 10 uM after 48 hrs by SRB assay; settings: COLO 205, 48 h, read-out: GI
Summary of the method: (§2)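 NCI primary one-dose screen. A single concentration of 10^-5 M was added to the cell culture, followed by 48 h incubation and an SRB protein-dye endpoint read spectrophotometrically. Results are growth percentage relative to untreated control cells, reported as % growth inhibition.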

SK-OV-3 = test: Growth inhibition of human SKOV3 cells at 10 uM after 48 hrs by SRB assay; settings: SK-OV-3, 48 h, read-out: GI; summary of the method: as §1
A549 = test: Growth inhibition of human A549 cells at 10 uM after 48 hrs by SRB assay; settings: A549, 48 h, read-out: GI; summary of the method: as §2
KM12 = test: Growth inhibition of human KM12 cells at 10 uM after 48 hrs by SRB assay; settings: KM12, 48 h, read-out: GI; summary of the method: as §1
RPMI-8226 = test: Growth inhibition of human RPMI8226 cells at 10 uM after 48 hrs by SRB assay; settings: RPMI-8226, 48 h, read-out: GI; summary of the method: as §1
SK-MEL-28 = test: Growth inhibition of human SK-MEL-28 cells at 10 uM after 48 hrs by SRB assay; settings: SK-MEL-28, 48 h, read-out: GI; summary of the method: as §1
HCT-116 = test: Growth inhibition of human HCT116 cells at 10 uM after 48 hrs by SRB assay; settings: HCT-116, 48 h, read-out: GI; summary of the method: as §1
HOP-62 = test: Growth inhibition of human HOP62 cells at 10 uM after 48 hrs by SRB assay; settings: HOP-62, 48 h, read-out: GI; summary of the method: as §1
[4] = Growth inhibition of human Hs578T cells at 10 uM after 48 hrs by SRB assay; settings: Hs-578T, read-out: GI; summary of the method: as §1
IGROV-1 = test: Growth inhibition of human IGROV1 cells at 10 uM after 48 hrs by SRB assay; settings: IGROV-1, 48 h, read-out: GI; summary of the method: as §1
SW-620 = test: Growth inhibition of human SW620 cells at 10 uM after 48 hrs by SRB assay; settings: SW-620, 48 h, read-out: GI; summary of the method: as §1
[5] = Growth inhibition of human HCC2998 cells at 10 uM after 48 hrs by SRB assay; settings: HCC 2998, 48 h, read-out: GI; summary of the method: as §1
SK-MEL-5 = test: Growth inhibition of human SK-MEL-5 cells at 10 uM after 48 hrs by SRB assay; settings: SK-MEL-5, 48 h, read-out: GI; summary of the method: as §1
M14 = test: Growth inhibition of human M14 cells at 10 uM after 48 hrs by SRB assay; settings: M14, 48 h, read-out: GI; summary of the method: as §1
[6] = Growth inhibition of human UACC62 cells at 10 uM after 48 hrs by SRB assay; settings: UACC-62, 48 h, read-out: GI; summary of the method: as §1
[7] = Growth inhibition of human BT549 cells at 10 uM after 48 hrs by SRB assay; settings: BT-549, 48 h, read-out: GI; summary of the method: as §2
SNB-75 = test: Growth inhibition of human SNB75 cells at 10 uM after 48 hrs by SRB assay; settings: SNB-75, 48 h, read-out: GI; summary of the method: as §1
CCRF-CEM = test: Growth inhibition of human CCRF-CEM cells at 10 uM after 48 hrs by SRB assay; settings: read-out: GI; summary of the method: as §2
[8] = Growth inhibition of human SF539 cells at 10 uM after 48 hrs by SRB assay; settings: SF-539, 48 h, read-out: GI; summary of the method: as §1
[9] = Growth inhibition of human OVCAR3 cells at 10 uM after 48 hrs by SRB assay; settings: OVCAR-3, 48 h, read-out: GI; summary of the method: as §1
[10] = Growth inhibition of human HOP92 cells at 10 uM after 48 hrs by SRB assay; settings: HOP-92, 48 h, read-out: GI; summary of the method: as §1
[11] = Growth inhibition of human UO31 cells at 10 uM after 48 hrs by SRB assay; settings: UO-31, 48 h, read-out: GI; summary of the method: as §1
SNB-19 = test: Growth inhibition of human SNB19 cells at 10 uM after 48 hrs by SRB assay; settings: SNB-19, 48 h, read-out: GI; summary of the method: as §1
TK-10 = test: Growth inhibition of human TK10 cells at 10 uM after 48 hrs by SRB assay; settings: TK-10, 48 h, read-out: GI; summary of the method: as §1
U-251 = test: Growth inhibition of human U251 cells at 10 uM after 48 hrs by SRB assay; settings: U-251, 48 h, read-out: GI; summary of the method: as §1
[12] = Growth inhibition of human RXF393 cells at 10 uM after 48 hrs by SRB assay; settings: RXF 393, 48 h, read-out: GI; summary of the method: as §1
[13] = Growth inhibition of human OVCAR5 cells at 10 uM after 48 hrs by SRB assay; settings: OVCAR-5, 48 h, read-out: GI; summary of the method: as §1
MDA-MB-468 = test: Growth inhibition of human MDA-MB-468 cells assessed as cell growth at 10 uM after 48 hrs by SRB assay; settings: MDA-MB-468, 48 h, read-out: GI; summary of the method: as §1

Compound: Cc1ccc(-c2nc3ccc(Cl)cc3c3nnc(S)n23)cc1
- inhibition of growth at 10 µM [1]: 33%
- inhibition of growth at 10 µM (HT-29): < 10%
- inhibition of growth at 10 µM (Malme-3M): < 10%
- inhibition of growth at 10 µM [2]: < 10%
- inhibition of growth at 10 µM (MDA-MB-435): < 10%
- inhibition of growth at 10 µM (SN12C): < 10%
- inhibition of growth at 10 µM (DU-145): < 10%
- inhibition of growth at 10 µM [3]: 11%
- inhibition of growth at 10 µM (NCI-H226): 27%
- inhibition of growth at 10 µM (NCI-H522): < 10%
- inhibition of growth at 10 µM (COLO 205): < 10%
- inhibition of growth at 10 µM (SK-OV-3): < 10%
- inhibition of growth at 10 µM (A549): 11%
- inhibition of growth at 10 µM (KM12): 11%
- inhibition of growth at 10 µM (RPMI-8226): < 10%
- inhibition of growth at 10 µM (SK-MEL-28): < 10%
- inhibition of growth at 10 µM (HCT-116): < 10%
- inhibition of growth at 10 µM (HOP-62): < 10%
- inhibition of growth at 10 µM [4]: < 10%
- inhibition of growth at 10 µM (IGROV-1): < 10%
- inhibition of growth at 10 µM (SW-620): < 10%
- inhibition of growth at 10 µM [5]: < 10%
- inhibition of growth at 10 µM (SK-MEL-5): 12%
- inhibition of growth at 10 µM (M14): < 10%
- inhibition of growth at 10 µM [6]: < 10%
- inhibition of growth at 10 µM [7]: < 10%
- inhibition of growth at 10 µM (SNB-75): < 10%
- inhibition of growth at 10 µM (CCRF-CEM): 12%
- inhibition of growth at 10 µM [8]: < 10%
- inhibition of growth at 10 µM [9]: < 10%
- inhibition of growth at 10 µM [10]: < 10%
- inhibition of growth at 10 µM [11]: < 10%
- inhibition of growth at 10 µM (SNB-19): < 10%
- inhibition of growth at 10 µM (TK-10): 19%
- inhibition of growth at 10 µM (U-251): < 10%
- inhibition of growth at 10 µM [12]: < 10%
- inhibition of growth at 10 µM [13]: < 10%
- inhibition of growth at 10 µM (MDA-MB-468): < 10%
